The list is not random: actives were taken first. Their share in the collection is about 2.2%.
CXCR6 block: CXCR6 (human) receptor inhibition; O00574; 0.36% of 360,000 active; inhibition, % at 20 µM; CHO-K1 PathHunter CXCR6 beta-arrestin, luminescence; in the data active = inhibition above about 34%, passing the limit was not always enough;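 note: antagonist mode with CXCL16 agonist at 10 nM final; 0% = 10 nM CXCL16 with DMSO and 100% = unstimulated wells without agonist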
CCR6 antagonist: CCR6 (human) receptor antagonism; CHO-K1 CCR6 PathHunter beta-arrestin, luminescence, CCL20-stimulated; inhibition, % at 20 µM; 0.49% of 340,000 active; AID 493098;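 active = compounds whose inhibition of the agonist-driven luminescence signal at 20 µM reaches about 50%, limit read from the data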;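 note: cells stimulated with CCL20 at 14 nM final; plate controls were DMSO with CCL20 for no effect and DMSO without agonist for full effect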
m5-HT2A agonist: activates the mouse 5-HT2A serotonin receptor; activation, % at 7.6 µM; 0.66% of 360,000 active; P35363; CHO-K1 mHTR2A beta-arrestin complementation, luminescence; percent of 30 µM serotonin response;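 active = activation above a run cutoff, the mean activation of all tested compounds plus 3 SD, cut at about 14% in these data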;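 note: 0% = plate median of compound wells and 100% = 30 µM serotonin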
APJ ag: APJ receptor agonism. 0.11% of 330,000 active. P35414. activation, % at 20 µM. CHO-K1 APJ PathHunter beta-arrestin, luminescence; 0% DMSO wells, 100% apelin;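 active = activation more than six SD over the plate average, tested at 20 µM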;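 note: 0% = DMSO alone and 100% = apelin-13 at 10 nM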
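Assay system: CHO-K1 APJ beta-arrestin complementation cell line / Compound: single test compound dose, 20 µM final, 1% DMSO / Times: overnight seeding, 90 min compound at 25 °C, 1 h detection / Technique: beta-gal luminescence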
EBI2 antag: blocks human EBI2 receptor beta-arrestin signaling; P32249; EBI2 beta-arrestin recruitment, luminescence, 7a,25-OHC stimulated; inhibition, % at 5 µM; 0.81% of 360,000 active; AID 651636; in the data active = inhibition above about 38%;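 note: enzyme fragment complementation signal reports receptor beta-arrestin coupling in cells; 0% = agonist plus DMSO wells and 100% = wells without agonist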
Target sequence (P32249 whole entry, looked up, the tested form may be a part): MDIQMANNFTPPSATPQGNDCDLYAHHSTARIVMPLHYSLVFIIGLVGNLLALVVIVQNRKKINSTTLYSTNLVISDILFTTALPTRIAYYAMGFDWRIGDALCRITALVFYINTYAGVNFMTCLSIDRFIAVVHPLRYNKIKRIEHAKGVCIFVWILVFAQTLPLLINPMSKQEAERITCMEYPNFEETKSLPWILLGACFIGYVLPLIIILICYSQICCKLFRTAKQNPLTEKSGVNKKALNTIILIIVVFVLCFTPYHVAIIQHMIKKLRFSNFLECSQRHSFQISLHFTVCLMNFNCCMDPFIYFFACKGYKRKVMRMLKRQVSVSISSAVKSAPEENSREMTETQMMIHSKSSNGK
APJ antagonist: antagonists of human APJ apelin receptor; P35414; CHO-K1 APJ beta-arrestin complementation, luminescence; inhibition, % at 20 µM; 0.32% of 330,000 active; AID 2521;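 active = inhibition above about 40% at 20 µM, limit read from the data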;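 note: cells challenged with 10 nM apelin-13 agonist together with compound; plate controls were apelin-13 plus DMSO wells for no effect and DMSO wells lacking apelin-13 for full effect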
Starred values were filed as active, the others as inactive.

What do the screens show for `Cc1ccc(C(=O)NNC(=O)CCCN2C(=O)/C(=C/c3ccccc3Cl)SC2=S)cc1`?
CXCR6 block: -10; CCR6 antagonist: 4; m5-HT2A agonist: 1; APJ ag: -2; EBI2 antag: 66*; APJ antagonist: 10

How did COc1ccc(OC)c2sc(N(CCCN(C)C)C(=O)CCS(=O)(=O)c3ccccc3)nc12 do in these assays?
CXCR6 block: 62*; CCR6 antagonist: 70*; m5-HT2A agonist: -3; APJ ag: 0; EBI2 antag: 54*; APJ antagonist: 39

What do the screens show for `O=C1NC[C@H](CCCCN2CCN(Cc3ccccc3)C(=O)C2=O)N(Cc2ccccc2)C1=O`?
CXCR6 block: -3; m5-HT2A agonist: 0; EBI2 antag: -6

What do the screens show for `N/C(Cc1ccc(Cl)cc1)=N\OC(=O)c1cccc2ccccc12`?
CXCR6 block: -14; CCR6 antagonist: -2; m5-HT2A agonist: 1; APJ ag: 17; EBI2 antag: 52*; APJ antagonist: -36

Results for Cc1cc2c(C)nc(N/N=C/c3ccc([N+](=O)[O-])cc3)nc2o1 ?
CXCR6 block: 4; CCR6 antagonist: 108*; m5-HT2A agonist: 2; EBI2 antag: 1

Results for CC1=NN(C(=O)c2ccccc2Cl)C(O)(c2ccccc2)C1 (centres undefined) ?
CXCR6 block: 0; CCR6 antagonist: 7; m5-HT2A agonist: -2; APJ ag: -5; EBI2 antag: -11; APJ antagonist: -4

Results for CCC(/C=C1\Sc2ccc(OC)cc2N1CCO)=C\c1sc2ccc(OC)cc2[n+]1CCO ?
CXCR6 block: 9; CCR6 antagonist: 68*; m5-HT2A agonist: -7; APJ ag: -2; EBI2 antag: 9; APJ antagonist: -33

Results for Oc1ccc(CN2CCN(c3ccccc3)CC2)c2cccnc12 ?
CXCR6 block: 8; CCR6 antagonist: -1; m5-HT2A agonist: 3; APJ ag: -3; EBI2 antag: 60*; APJ antagonist: -19

How did N#CC(=C1C=CC(=NO)C(Cl)=C1)c1ccc(Cl)cc1 do in these assays?
CXCR6 block: 33; CCR6 antagonist: 67*; m5-HT2A agonist: 7; EBI2 antag: -20

What do the screens show for `CCCc1cnc(N2CCN(C(=O)c3ccc(F)cc3)CC2)nc1`?
CXCR6 block: 2; CCR6 antagonist: -2; m5-HT2A agonist: -4; APJ ag: -3; EBI2 antag: 0; APJ antagonist: -16

What do the screens show for `COc1cc(N=C2C(=O)N3c4c(cccc42)C(C)=CC3(C)C)cc(OC)c1`?
CXCR6 block: 14; CCR6 antagonist: 61*; m5-HT2A agonist: 2; APJ ag: -6; EBI2 antag: -13; APJ antagonist: 13

What do the screens show for `CC1(C(=O)NS(=O)(=O)c2ccc(Cl)s2)CCN1C(=O)C1CCCCC1` (centres undefined)?
CXCR6 block: -4; m5-HT2A agonist: -1; EBI2 antag: 10

How did COc1ccc(/C=C2/SC(=S)N(NS(=O)(=O)c3ccccc3)C2=O)cc1 do in these assays?
CXCR6 block: 5; CCR6 antagonist: 12; m5-HT2A agonist: 2; APJ ag: 2; EBI2 antag: 3; APJ antagonist: 13

Results for CCCCNC(=O)c1nc(C2CCNCC2)oc1-c1ccccc1 ?
m5-HT2A agonist: -3; EBI2 antag: -15

Results for C#CC(=O)N(c1ccc(OC)cc1OC)C(C(=O)NC1CCCC1)c1cccs1 (centres undefined) ?
CXCR6 block: 0; CCR6 antagonist: 5; m5-HT2A agonist: -5; APJ ag: 3; EBI2 antag: 40; APJ antagonist: -13

Results for CCOC(=O)COc1ccc(/C=C/[N+](=O)[O-])c(OCC(=O)OCC)c1 ?
CXCR6 block: 36; CCR6 antagonist: 55*; m5-HT2A agonist: -3; APJ ag: 6; EBI2 antag: 10; APJ antagonist: 6

How did Cc1ccc(Cl)cc1N1CCN(C(=O)CCCn2c(=O)c3cccn3c3cccnc32)CC1 do in these assays?
CXCR6 block: 15; CCR6 antagonist: 12; m5-HT2A agonist: -1; APJ ag: 6; EBI2 antag: 10; APJ antagonist: 9

How did CCCCC(=O)N(C)c1c(CC)nc2c(OCC(=O)N(C)C)cccn12 do in these assays?
CXCR6 block: -2; m5-HT2A agonist: 13; EBI2 antag: 3

What do the screens show for `NS(=O)(=O)c1ccc(N/N=C/c2cn(-c3ccccc3)nc2-c2cccs2)c([N+](=O)[O-])c1`?
CXCR6 block: 25; CCR6 antagonist: 27; m5-HT2A agonist: 0; APJ ag: 1; EBI2 antag: 21; APJ antagonist: 4

How did Cc1csc(N/N=C/c2ccccn2)n1 do in these assays?
CXCR6 block: 23; CCR6 antagonist: 60*; m5-HT2A agonist: 4; APJ ag: -1; EBI2 antag: 0; APJ antagonist: 12

How did CC(C)COCc1ccc(O)c2ncccc12 do in these assays?
CXCR6 block: 17; CCR6 antagonist: 33; m5-HT2A agonist: -2; APJ ag: -3; EBI2 antag: 44*; APJ antagonist: 2

Results for O=C(Nc1ccc(Cl)cc1)Nc1ccccc1Sc1ncc([N+](=O)[O-])s1 ?
CXCR6 block: 34; CCR6 antagonist: 50*; m5-HT2A agonist: 3; APJ ag: -2; EBI2 antag: 39; APJ antagonist: 8

What do the screens show for `CCOc1ccc(C(=O)N2CCN(C(=O)c3ccco3)CC2)cc1OCC`?
CXCR6 block: 8; CCR6 antagonist: 5; m5-HT2A agonist: 2; APJ ag: -1; EBI2 antag: 2; APJ antagonist: 16

How did O=S(=O)(Nc1nc(-c2sccc2Cl)cs1)c1cc(Cl)ccc1Cl do in these assays?
CXCR6 block: 11; CCR6 antagonist: -6; m5-HT2A agonist: 20*; APJ ag: -4; EBI2 antag: 1; APJ antagonist: 20

Results for CCc1nc2c(OCc3ccccc3C)cccn2c1N(C)C(=O)C1CC1 ?
CXCR6 block: 4; m5-HT2A agonist: 0; EBI2 antag: 9

How did O=C(Nc1nnc(C2CC2)s1)c1cc([N+](=O)[O-])ccc1N1CCCCC1 do in these assays?
CXCR6 block: 20; CCR6 antagonist: 72*; m5-HT2A agonist: 1; APJ ag: -3; EBI2 antag: 12; APJ antagonist: 16

What do the screens show for `O=C1C(F)=CC(COC(c2ccccc2)(c2ccccc2)c2ccccc2)OC1n1cc(F)c(=O)[nH]c1=O` (centres undefined)?
CXCR6 block: 67*; CCR6 antagonist: 99*; m5-HT2A agonist: -7; EBI2 antag: -6

What do the screens show for `Cc1ccc2cccc(OC(=O)c3ccc4c(c3)OCCO4)c2n1`?
CXCR6 block: 35; CCR6 antagonist: 52*; m5-HT2A agonist: 2; APJ ag: -4; EBI2 antag: -13; APJ antagonist: 26

Results for Cc1c(N2C(=O)/C(=C3/C(=O)N(C)c4ccccc43)SC2=S)c(=O)n(-c2ccccc2)n1C ?
CXCR6 block: 28; CCR6 antagonist: 37; m5-HT2A agonist: 2; APJ ag: -1; EBI2 antag: 8; APJ antagonist: -10
